# Source: PubChem
# E-selectin induc – induces E-selectin expression in human endothelial cells; P16581; HUVEC E-selectin immunofluorescence imaging; normalized: neutral wells 0, TNF-alpha wells 100; activation, % at 7.58 µM; 260,000 compounds, 0.37% hits; AID 686992;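 active = mean E-selectin-positive cell signal at least 10% of the positive control, reached in at least 60% of replicates, without over 20% cell loss; inconclusive = no rule given, readout overlaps actives, possibly toxicity-flagged; inactive = the rest, including those meeting only one limit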
# Target sequence (P16581 whole entry, looked up): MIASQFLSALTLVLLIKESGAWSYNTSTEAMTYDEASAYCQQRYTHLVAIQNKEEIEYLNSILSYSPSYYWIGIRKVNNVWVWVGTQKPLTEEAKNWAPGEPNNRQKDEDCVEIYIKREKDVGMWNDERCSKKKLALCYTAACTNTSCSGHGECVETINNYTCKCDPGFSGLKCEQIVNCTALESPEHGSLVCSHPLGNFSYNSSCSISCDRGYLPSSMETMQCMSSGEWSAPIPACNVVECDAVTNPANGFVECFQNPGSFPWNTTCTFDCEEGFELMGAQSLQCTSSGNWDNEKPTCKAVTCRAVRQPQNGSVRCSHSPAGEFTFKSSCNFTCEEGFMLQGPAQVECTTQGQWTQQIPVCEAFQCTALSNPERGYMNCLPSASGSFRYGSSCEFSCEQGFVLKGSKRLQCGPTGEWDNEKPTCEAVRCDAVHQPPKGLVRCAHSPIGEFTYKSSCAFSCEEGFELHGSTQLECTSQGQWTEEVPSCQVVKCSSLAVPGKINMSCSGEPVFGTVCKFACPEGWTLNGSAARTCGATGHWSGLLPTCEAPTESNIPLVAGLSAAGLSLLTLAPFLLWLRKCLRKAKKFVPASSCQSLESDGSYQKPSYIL
#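 Assay system: HUVEC primary endothelial cells. Input: 3,000 HUVEC seeded per well. Doses: one compound dose added by pin transfer. Read-out basis: % PE-positive cells. Benchmarks: TNF-alpha high, DMSO low. Detection: immunofluorescence imaging. Buffer or medium: EGM-2, gelatin.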
# DENV2 CPE rescue – inhibitors of DENV2 cytopathic effect; DENV2-infected cells, cytopathic effect rescue, plate reader; CPE inhibition, % at 9.99 µM; 350,000 compounds, 1.7% hits; in the data active = CPE inhibition above about 20%, passing the limit was not always enough; inconclusive = no clear call, values can overlap the other calls; tested in BHK-21 cells;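 also: 0% = median of neutral control wells and 100% = median of positive control wells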
# Statin myotox sup – suppressors of simvastatin-induced myotoxicity in C2C12 myotubes. rescue of ATP level, % at 7.49 µM. AID 602340. ATP luminescence, 48 h; scaled: DMSO 0, geranylgeraniol control 100. 330,000 compounds, 0.78% hits;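 active = mean ATP rescue above about 67%, or every replicate alone reaching that limit, limit read from the data, passing the limit was not always enough; inconclusive = no clear call, values can overlap the other calls; inactive = mean under the limit and some replicate under it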;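 also: myotubes were challenged with 10 µM simvastatin during compound exposure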
# The depositor's hits bear a star; ? = inconclusive; . = no result given. Most compounds without a hit are left out; they make up all but 2.2% or so of the library.
SMILES,E-selectin induc,DENV2 CPE rescue,Statin myotox sup
CCCCCNCc1ccc(OCc2ccc(Cl)nc2)c(OC)c1,.,31.4*,.
CC(C)c1cn(CC[C@@H]2CC[C@H](NS(=O)(=O)c3ccccc3)[C@H](CO)O2)nn1,0.0,-0.6,-2.7
O=C(C[C@@H]1CC[C@@H]2[C@H](COC[C@@H](O)CN2S(=O)(=O)c2cccc(Cl)c2)O1)N1CCCCC1,0.2,-2.2,1.5
Cc1cccn2c(=O)c(/C=N/O)c(NCc3ccccc3)nc12,.,-1.5,.
CO[C@H]1CN(C)C(=O)c2cc(NC(=O)C3CCCCC3)ccc2OC[C@H](C)N(Cc2nccs2)C[C@@H]1C,1.8,-5.3,2.0
C[C@@H]1CN([C@@H](C)CO)C(=O)c2cc(NC(=O)Cc3ccccc3)ccc2O[C@H]1CN(C)Cc1ccncc1,-3.8,14.6,-28.2
O=C(c1ccc(F)cc1)N1CC(=O)N2[C@H](C1)[C@H](c1ccc(-c3ccccc3)cc1)[C@@H]2CO,0.1,-5.4,.
COc1ccc(C2C(Oc3ccccc3)C(=O)N2c2ccc(C)c(C)c2)cc1OC (centres undefined),.,.,56.3
CCN1CCCC1CNC(=O)c1c(O)c2c([nH]c1=O)CCCC2 (centres undefined),.,.,118.9*
CC(C)CC#Cc1ccc2c(c1)O[C@H](CN(C)Cc1ccncc1)[C@@H](C)CN([C@@H](C)CO)S2(=O)=O,0.2,9.1,-52.5
C[C@@H]1CN([C@@H](C)CO)C(=O)c2cc(NS(=O)(=O)c3cn(C)cn3)ccc2O[C@@H](C)CCCCO[C@H]1CN(C)S(=O)(=O)c1ccc(F)cc1,.,16.0,.
Cc1nc2cc(NC(=O)Nc3cccc([N+](=O)[O-])c3)ccc2n1C,.,34.5*,-26.0
N#C[C@@H]1[C@@H](c2ccccc2C2=CCCCC2)[C@@H](CO)N1C(=O)Cc1ccncc1,-0.1,1.5,.
C[C@H](CO)N1C[C@H](C)[C@H](CN(C)C(=O)c2ccccc2F)Oc2ncc(C#Cc3ccc(F)cc3)cc2C1=O,0.5,-5.7,19.9
CC(=O)N1CC(=O)N2[C@H](CO)[C@@H](c3ccc(C#Cc4cccnc4)cc3)[C@@H]2C1,-0.3,26.5*,.
CCC(=O)N1CCC2(CC1)CN(C(=O)Nc1ccc(F)cc1)[C@@H](CO)c1c2c2ccc(OC)cc2n1C,-0.5,0.7,.
C/C=C/c1ccc2c(c1)[C@@H]1[C@@H](CCN1C(=O)Cc1ccncc1)[C@@H](CO)N2C,-0.1,.,-14.4
COc1ccc(CN(C)C[C@@H]2OCCCC[C@@H](C)Oc3ccc(NS(=O)(=O)c4c(C)noc4C)cc3C(=O)N([C@@H](C)CO)C[C@@H]2C)cc1,0.0,-1.3,.
O=C(c1cccc(F)c1)N1CC[C@@H]2[C@H](CO)Nc3ccc(C#Cc4cccc(F)c4)cc3[C@@H]21,0.6,12.5,-47.8
COc1ccc(S(=O)(=O)Nc2ccc3c(c2)C(=O)N([C@@H](C)CO)C[C@H](C)[C@@H](CN(C)Cc2ccc4c(c2)OCO4)OCCCC[C@H](C)O3)cc1,-0.2,19.3,-21.3
O=C(CN(CC1CCCO1)S(=O)(=O)c1ccc(S(=O)(=O)NCC2CCCO2)cc1)Nc1ccccc1 (centres undefined),.,-4.7,-17.5
COc1ccc(-c2nnc(SCC(=O)Nc3cccc(Cl)c3)o2)cc1,-2.2,.,-20.4
[O-][n+]1onc2c1CCc1c-2nc(-c2ccccc2)n1OCc1ccccc1,.,.,-8.2
Cc1ccc(-c2ccc(S(=O)(=O)N3CCCC3)cc2)cc1,.,15.1,.
CO[C@H]1CN(C)C(=O)c2cc(NC(=O)Nc3ccccc3Cl)ccc2OC[C@H](C)NC[C@@H]1C,-0.2,-3.2,-26.9
SMILES,E-selectin induc,DENV2 CPE rescue,Statin myotox sup
CCC(=O)Nc1ccc2c(c1)C(=O)N(C)C[C@@H](OC)[C@H](C)CN(C(=O)CN(C)C)[C@@H](C)CO2,0.1,.,5.5
Cc1ccc(S(=O)(=O)Nc2ccc3c(c2)C(=O)N([C@H](C)CO)C[C@@H](C)[C@@H](CN(C)C(=O)c2ccncc2)OCCCC[C@H](C)O3)cc1,.,-5.3,-19.3
O=C(C[C@H]1CC[C@H]2[C@@H](COC[C@@H](O)CN2S(=O)(=O)c2cccc(Cl)c2)O1)NC1CCC1,0.2,2.8,0.2
CCCCN(CCCC)C(=O)CSc1nnc(-c2cc(OC)c(OC)c(OC)c2)o1,.,.,-22.1
CC[C@]12c3[nH]c4cc(CCC(=O)N(C)C)ccc4c3CCN1C(=O)[C@@H](CC(=O)NCCC1=CCCCC1)C[C@@H]2C(=O)N1CCN(C(=O)c2ccco2)CC1,.,24.9*,5.2
C[C@@H]1CCCCO[C@@H](CN(C)C(=O)Cc2ccccc2)[C@H](C)CN([C@H](C)CO)C(=O)c2cc(NS(=O)(=O)c3ccc(Cl)cc3)ccc2O1,1.2,85.3*,.
CCCCSC1=C(C#N)C(c2ccccc2C)CC(=O)N1 (centres undefined),0.0,-3.0,-16.1
Cc1ccc(C(=O)Nc2c(C(=O)N3CCOCC3)cnn2-c2ccccc2)cc1,.,.,110.6*
CC=Cc1ccc2n(c1=O)C[C@H]1[C@H](CO)[C@@H](C(=O)NCc3ccccn3)[C@@H]2N1CCC (mixture of isomers),0.2,-0.3,-3.0
Cc1ccc(CNC(=O)CNS(=O)(=O)c2cccc3nsnc23)cc1,.,.,101.0*
Cc1cc(Br)ccc1OCCOCCN1CCCC1,.,2.7,0.3
C[C@@H]1CCCCO[C@@H](CN(C)C(=O)c2ccccc2)[C@H](C)CN([C@@H](C)CO)C(=O)c2cc(NC(=O)Nc3ccc(C(F)(F)F)cc3)ccc2O1,1.0,3.8,.
CC(Oc1ccc2ccc(=O)oc2c1)C(=O)NCCCn1ccnc1 (centres undefined),.,2.4,96.0*
COc1ccc(-c2ccc3n(c2=O)C[C@H]2[C@H](CO)[C@@H](C(=O)NCCN4CCCCC4)N(C)[C@@H]32)cc1,-0.2,33.5*,.
COc1cccc(NC(=O)CN(C)C(=O)CC2CCCC2)c1,0.3,-8.9,14.1
O=C(Cn1c2[n+](c3ccccc31)CC(O)CS2)c1ccccc1 (centres undefined),.,57.8*,.
O=C(C[C@@H]1CC[C@@H]2[C@H](COC[C@H](O)CN2Cc2ccccc2)O1)NCCc1ccccc1,0.1,-4.6,18.5
CCOc1ccc(C(=O)C(CN2CCOCC2)c2ccccc2)cc1 (centres undefined),.,.,92.5*
Cc1nc(CSc2ccc(Cl)cc2)cc(N2CC(C)OC(C)C2)n1 (centres undefined),-2.5,6.6,107.3*
C[C@@H]1CCCCO[C@H](CN(C)C(=O)Cc2ccccc2)[C@@H](C)CN([C@H](C)CO)C(=O)c2cc(NS(=O)(=O)c3cn(C)cn3)ccc2O1,0.1,11.4,-0.4
O=C(NC1CCCC1)C(C1CC1)n1c(C2CC2)nc2ccccc21 (centres undefined),-0.1,-1.7,.
